Test results: ChEMBL document CHEMBL4619781 (J Med Chem, 2020)
One block for each molecule: values may come before it. Calls of active or inactive are those of the source. The rule behind the calls is not given here.

Experiments:
SF-295 = assay: Cytotoxicity against human SF295 cells assessed as reduction in cell viability measured after 72 hrs by CellTiter 96 aqueous one solution assay; type: functional, cell-based; settings: SF-295, 72 h
How it was run: (§1)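 Cells diluted to 5 × 10^4 cells/mL in RPMI 1640 or DMEM with 10% FBS, streptomycin and penicillin; plated and incubated 24 h at 37 °C, 5% CO2. Medium replaced, then serial dilutions added from DMSO at final 0–1000 nM for 72 h. Absorbance at 490 nm read after 30–60 min with reagent. Mean ± SD of three replicates; EC50 by curve fitting.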

NCI-H226 = assay: Cytotoxicity against human NCI-H226 cells assessed as reduction in cell viability measured after 72 hrs by CellTiter 96 aqueous one solution assay; type: functional, cell-based; settings: NCI-H226, 72 h; how it was run: as §1
MDA-MB-231 = assay: Cytotoxicity against human MDA-MB-231 cells assessed as reduction in cell viability measured after 72 hrs by CellTiter 96 aqueous one solution assay; type: functional, cell-based; settings: MDA-MB-231, 72 h; how it was run: as §1
SK-MEL-5 = assay: Cytotoxicity against human SK-MEL-5 cells assessed as reduction in cell viability measured after 72 hrs by CellTiter 96 aqueous one solution assay; type: functional, cell-based; settings: SK-MEL-5, 72 h; how it was run: as §1
DNA = assay: Induction of Escherichia coli plasmid pUC19 DNA cleavage assessed as increase in relaxation of supercoiled plasmid DNA measured after 24 hrs by SYBR green staining based gel electrophoresis; type: nucleic-acid assay
How it was run: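 Supercoiled pUC19 (25 nM plasmid, […]) in Dulbecco's PBS pH 7.4 with 5% DMSO and varying compound concentrations, with or without 1 mM reduced glutathione, 37 °C for 24 h, in triplicate. Run on 1% agarose gel in TAE at 100 V for 1 h. Supercoiled (form I) band intensity normalized to DMSO controls.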

- Activity (DNA): Active
SMILES: COC(=O)[C@H](O)[C@@](C)(O)[C@@]12O[C@]13c1cc(O)c4c(c1N[C@H]2C#C/C=C\C#C[C@H]3O)C(=O)c1cc(OC)ccc1C4=O
- EC50 (SF-295): 21 nM
- EC50 (NCI-H226): 68 nM
- EC50 (MDA-MB-231): 14 nM
- EC50 (SK-MEL-5): 19 nM

SMILES: COc1ccc2c(c1O)C(=O)c1c3c(cc(O)c1C2=O)[C@@]12O[C@@]1([C@@H](C)O)[C@H](C#C/C=C\C#C[C@H]2O)N3
- EC50 (SF-295): 0.45 nM
- EC50 (NCI-H226): 4.2 nM
- EC50 (MDA-MB-231): 1.1 nM
- EC50 (SK-MEL-5): 0.74 nM
- Activity (DNA): Active

- Activity (DNA): Active
SMILES: COC(=O)[C@H](O)[C@@](C)(O)[C@@]12O[C@]13c1cc(O)c4c(c1N[C@H]2C#C/C=C\C#C[C@H]3O)C(=O)c1c(ccc(OCC(C)=O)c1O)C4=O
- EC50 (SF-295): 1.1 nM
- EC50 (NCI-H226): 3.7 nM
- EC50 (MDA-MB-231): 0.9 nM
- EC50 (SK-MEL-5): 0.8 nM

- Activity (DNA): Active
SMILES: C#CCOc1ccc2c(c1O)C(=O)c1c3c(cc(O)c1C2=O)[C@@]12O[C@@]1([C@](C)(O)[C@@H](O)C(=O)OC)[C@H](C#C/C=C\C#C[C@H]2O)N3
- EC50 (SF-295): 2.8 nM
- EC50 (NCI-H226): 26 nM
- EC50 (MDA-MB-231): 3.7 nM
- EC50 (SK-MEL-5): 2.8 nM

SMILES: COC(=O)[C@H](O)[C@@](C)(O)[C@@]12O[C@]13c1cc(O)c4c(c1N[C@H]2C#C/C=C\C#C[C@H]3O)C(=O)c1c(ccc(O)c1O)C4=O
- EC50 (SF-295): 45 nM
- EC50 (NCI-H226): 66 nM
- EC50 (MDA-MB-231): 34 nM
- EC50 (SK-MEL-5): 32 nM
- Activity (DNA): Active

- Activity (DNA): Active
SMILES: COC(=O)[C@H](O)[C@@](C)(O)[C@@]12O[C@]13c1cc(O)c4c(c1N[C@H]2C#C/C=C\C#C[C@H]3O)C(=O)c1c(ccc(OC)c1O)C4=O
- EC50 (SF-295): 4 nM
- EC50 (NCI-H226): 32 nM
- EC50 (MDA-MB-231): 5 nM
- EC50 (SK-MEL-5): 2.8 nM

- Activity (DNA): Active
SMILES: COC(=O)[C@H](O)[C@@](C)(O)[C@@]12O[C@]13c1cc(O)c4c(c1N[C@H]2C#C/C=C\C#C[C@H]3O)C(=O)c1cc(O)ccc1C4=O
- EC50 (SF-295): 51 nM
- EC50 (NCI-H226): 75 nM
- EC50 (MDA-MB-231): 37 nM
- EC50 (SK-MEL-5): 36 nM
